The values below come from ChEMBL document CHEMBL3352250, “Antibacterial secondary metabolites from an endophytic fungus, Eupenicillium sp. LG41” (2014).

What all share (format): functional
One assay concerns Acinetobacter sp. Nature of the assay: Antimicrobial activity against Acinetobacter sp. BD4 DSM 586 incubated for 24 hrs by disk diffusion method. A digest of the protocol: (§1)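 CLSI disk diffusion on nutrient agar, 4 mm deep, spread with 200 μL inoculum. 6.0 mm paper disks carry 40 μL of sample in HPLC-grade MeOH (0.1 to 10 μg/mL), air-dried. Plates are held 2 h at 4 °C, then incubated 24 h at 37 °C. Controls are streptomycin and gentamicin plus a solvent disk. MIC is derived per CLSI, triplicate.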
In general terms: In agar diffusion tests the substance spreads into inoculated agar from a disc or well.

The test system of a further assay is Bacillus subtilis. Nature of the assay: Antimicrobial activity against Bacillus subtilis DSM 1088 incubated for 24 hrs by disk diffusion method. The method, boiled down:
as §1

A further assay deals with Colletotrichum circinans. Description: Antimicrobial activity against Colletotrichum circinans incubated for 48 hrs by disk diffusion method. The method, boiled down:
(§2)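 Disk diffusion on potato dextrose agar, 4 mm deep. Mycelia are macerated in a sterile mortar to a homogeneous inoculum and 200 μL is spread. 6.0 mm disks carry 40 μL of sample, air-dried. Plates are held 2 h at 4 °C, then incubated 48 h at 28 °C. Solvent-disk, organism and sterility controls are included. Triplicate.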

The subject of the next assay is Staphylococcus aureus. Nature of the assay: Antimicrobial activity against Staphylococcus aureus subsp. aureus DSM 799 incubated for 24 hrs by disk diffusion method. The method, boiled down:
as §1

A further assay deals with Aspergillus aculeatus. Description: Antimicrobial activity against Aspergillus aculeatus incubated for 48 hrs by disk diffusion method. A digest of the protocol:
as §2

A further assay concerns Escherichia coli. Nature of the assay: Antimicrobial activity against Escherichia coli DSM 1116 incubated for 24 hrs by disk diffusion method. The method, boiled down:
as §1

Values after ≈ are worked out from the molar mass of the structure shown. Active and inactive are the calls of the source.

For orientation: MIC means the smallest concentration in the dilution series that meets the test's criterion for growth inhibition. For `C=C(C(=O)O)[C@H](CCCC)C(=O)O`, the MIC is 1 µg/mL (≈ 5.37 µM) in the assay with Acinetobacter sp. (BD4 DSM 586, 24 h); over 10 µg/mL with Bacillus subtilis (DSM 1088, 24 h); 10 µg/mL (≈ 53.7 µM) in the assay on Staphylococcus aureus (DSM 799, 24 h); 10 µg/mL (≈ 53.7 µM) against Escherichia coli (DSM 1116, 24 h). In addition, the MIC entry in the assay with Colletotrichum circinans and in the assay on Aspergillus aculeatus was “inactive” throughout.
Turning to `C=C(C(=O)O)[C@H](CCCCCC)C(=O)O`, the MIC against Acinetobacter sp. (BD4 DSM 586, 24 h) is 1 µg/mL (≈ 4.67 µM); against Bacillus subtilis (DSM 1088, 24 h), over 10 µg/mL; in the assay with Staphylococcus aureus (DSM 799, 24 h) it was 10 µg/mL (≈ 46.7 µM); in the assay on Escherichia coli (DSM 1116, 24 h), 10 µg/mL (≈ 46.7 µM). The MIC result with Colletotrichum circinans and in the assay on Aspergillus aculeatus was “inactive” throughout.
On to `COc1cc(O)c2c(O)c3c(c4c2c1[C@]1(C4)C(C)=CCCC1(C)C)[C@H](O)[C@@]1(O)CC(O)=C(C(N)=O)C(=O)[C@@]1(O)C3=O`, for which the MIC result with Colletotrichum circinans and in the assay on Aspergillus aculeatus was “inactive” each time.
With `CC[C@@H](C)[C@H]1C=C[C@H]2[C@H](O)[C@H](O)C[C@@H](C)[C@@H]2[C@@]1(C)C(=O)/C=C\O`, the MIC against Acinetobacter sp. (BD4 DSM 586, 24 h) is 10 µg/mL (≈ 31 µM); against Bacillus subtilis (DSM 1088, 24 h), over 10 µg/mL; against Staphylococcus aureus (DSM 799, 24 h), over 10 µg/mL; in the assay on Escherichia coli (DSM 1116, 24 h), 5 µg/mL (≈ 15.5 µM). The MIC result in the assay on Colletotrichum circinans and in the assay on Aspergillus aculeatus was “inactive” throughout.
As to `CC[C@@H](C)[C@H]1C=C[C@H]2[C@H](O)[C@H](O)C[C@@H](C)[C@@H]2[C@@]1(C)C(=O)/C=C/OC`, the minimal inhibitory concentration (MIC) with Acinetobacter sp. (BD4 DSM 586, 24 h) was over 10 µg/mL; against Bacillus subtilis (DSM 1088, 24 h) it was over 10 µg/mL; against Staphylococcus aureus (DSM 799, 24 h), 1 µg/mL (≈ 2.97 µM); against Escherichia coli (DSM 1116, 24 h) it was 5 µg/mL (≈ 14.9 µM). Moreover, the MIC entry with Colletotrichum circinans and in the assay on Aspergillus aculeatus was “inactive” each time.
For `CC(C)=CCC[C@]1(C)[C@@H]2[C@H]1C=C(C(=O)O)C[C@@H]2O`, the MIC against Acinetobacter sp. (BD4 DSM 586, 24 h) was 5 µg/mL (≈ 20 µM); against Bacillus subtilis (DSM 1088, 24 h) it was over 10 µg/mL; in the assay with Staphylococcus aureus (DSM 799, 24 h) it was over 10 µg/mL; in the assay with Escherichia coli (DSM 1116, 24 h), 5 µg/mL (≈ 20 µM). In addition, the MIC entry in the assay with Colletotrichum circinans and in the assay on Aspergillus aculeatus was “inactive” throughout.
As for GENTAMICIN, the minimum inhibitory concentration (MIC) came out at 5 µg/mL against Acinetobacter sp., 1 µg/mL with Bacillus subtilis, 1 µg/mL with Staphylococcus aureus and 1 µg/mL in the assay on Escherichia coli.
With `CN[C@@H]1[C@H](O[C@H]2[C@H](O[C@H]3[C@H](O)[C@@H](O)[C@H](N=C(N)N)[C@@H](O)[C@@H]3N=C(N)N)O[C@@H](C)[C@]2(O)C=O)O[C@@H](CO)[C@H](O)[C@H]1O` [STREPTOMYCIN], the MIC against Acinetobacter sp. (BD4 DSM 586, 24 h) was found to be 10 µg/mL (≈ 17.2 µM); with Bacillus subtilis (DSM 1088, 24 h) it was 5 µg/mL (≈ 8.6 µM); against Staphylococcus aureus (DSM 799, 24 h), 5 µg/mL (≈ 8.6 µM); with Escherichia coli (DSM 1116, 24 h) it was 1 µg/mL (≈ 1.72 µM).
Consider `COC1=C(C2=C(OC)C(=O)c3cc4c(c(O)c3C2=O)C(=O)O[C@H](C)C4)C(=O)c2c(cc3c(c2O)C(=O)O[C@H](C)C3)C1=O`, for which the MIC entry in the assay on Colletotrichum circinans and with Aspergillus aculeatus was “inactive” throughout.
For the molecule `C[C@]1(C(=O)O)[C@@H]2C=C(C(=O)O)CC[C@@H]21`, the minimal inhibitory concentration (MIC) in the assay with Acinetobacter sp. (BD4 DSM 586, 24 h) was 5 µg/mL (≈ 25.5 µM); in the assay on Bacillus subtilis (DSM 1088, 24 h), over 10 µg/mL; in the assay on Staphylococcus aureus (DSM 799, 24 h) it was over 10 µg/mL; with Escherichia coli (DSM 1116, 24 h), 10 µg/mL (≈ 51 µM). For the same molecule, the MIC result in the assay on Colletotrichum circinans and with Aspergillus aculeatus was “inactive” each time.
